Source: ChEMBL document CHEMBL1799926, “Applying the pro-drug approach to afford highly bioavailable antagonists of P2Y(14)” (Bioorg Med Chem Lett, 2011)

Experiments:
[1] = Binding affinity to chimpanzee P2Y14 receptor; design: species or system Pan troglodytes
[2] = Half life in mouse at 75 mg/kg, po bid; type: ADME, organism-based; design: dose 75 mg/kg, route oral; conditions: in vivo
[3] = Oral bioavailability in mouse at 75 mg/kg bid; type: ADME, organism-based; conditions: in vivo
[4] = Clearance in mouse at 75 mg/kg, po bid; type: ADME, organism-based; design: dose 75 mg/kg, route oral; conditions: in vivo
[5] = Binding affinity to chimpanzee P2Y14 receptor in presence of 2% human serum albumin; design: species or system Pan troglodytes
Albumin = Albumin (Homo sapiens, UniProt P02768); test: Binding affinity to 4.5 % human serum albumin
[6] = Metabolic stability in whole blood after 1 hr
Mus musculus = test: (§1) AUC in mouse at 50 mg/kg, po after 24 hrs; type: ADME, organism-based, Plasma; design: time < 24 hr, dose 50 mg/kg, route oral; conditions: in vivo, 24 h
Outline: (§2)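 Mice dosed orally at 50 mg/kg in 0.25% methocel. Plasma levels of the parent zwitterion were measured for both the parent and the ester prodrugs, giving AUC, 24 h concentration and clearance. For prodrugs, bioavailability is expressed as virtual F, based on parent-drug exposure.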

[7] = Plasma concentration in mouse at 50 mg/kg, po after 24 hrs; type: ADME, organism-based; design: dose 50 mg/kg, route oral; outline: as §2
[8] = Oral bioavailability in mouse at 50 mg/kg; type: ADME, organism-based; conditions: in vivo; outline: as §2
[9] = as §1; type: ADME, organism-based, Plasma; design: time < 24 hr, dose 50 mg/kg, route oral; conditions: plasma; outline: as §2

Sequence of Albumin (P02768 whole entry): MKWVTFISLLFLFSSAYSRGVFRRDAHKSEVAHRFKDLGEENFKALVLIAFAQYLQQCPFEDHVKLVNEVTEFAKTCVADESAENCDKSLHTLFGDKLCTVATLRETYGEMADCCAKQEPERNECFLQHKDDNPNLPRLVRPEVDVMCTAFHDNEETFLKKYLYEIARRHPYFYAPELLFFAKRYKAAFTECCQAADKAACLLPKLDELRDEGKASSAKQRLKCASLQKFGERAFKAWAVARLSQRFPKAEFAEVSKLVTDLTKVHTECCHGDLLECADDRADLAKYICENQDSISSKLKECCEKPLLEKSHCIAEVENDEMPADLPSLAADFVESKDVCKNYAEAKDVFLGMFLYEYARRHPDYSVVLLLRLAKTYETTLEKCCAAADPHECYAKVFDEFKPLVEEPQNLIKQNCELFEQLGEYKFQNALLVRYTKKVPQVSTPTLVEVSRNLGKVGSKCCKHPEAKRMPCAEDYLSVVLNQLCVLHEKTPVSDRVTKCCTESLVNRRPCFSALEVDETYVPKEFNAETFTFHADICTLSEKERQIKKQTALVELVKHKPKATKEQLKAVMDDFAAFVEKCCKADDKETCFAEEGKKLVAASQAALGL

Ki [1] [nM] | Ki [5] [nM] | Stability [6] | concentration at 24 h [7] [nM] | bioavailability [8] [%] | SMILES | further results
4 | 1290 | – | – | – | O=C(O)c1cc(-c2ccc([C@@H](O)C(F)F)cc2)c2ccc(-c3ccc(C(F)(F)F)cc3)cc2c1 | half-life [2]: 3 h; bioavailability [3]: 67%; CL/F [4]: 1.6 mL/min/kg; Activity (Albumin): > 99%
– | – | Unstable | – | – | CC(=O)OCOC(=O)c1cc(-c2ccc(C3CCNCC3)cc2)c2ccc(-c3ccc(C(F)(F)F)cc3)cc2c1 | –
– | – | Unstable | – | – | CC(OCC(=O)C(C)C)OC(=O)c1cc(-c2ccc(C3CCNCC3)cc2)c2ccc(-c3ccc(C(F)(F)F)cc3)cc2c1 (stereo not drawn) | –
– | – | Unstable | – | – | CN(C)CCOC(=O)c1cc(-c2ccc(C3CCNCC3)cc2)c2ccc(-c3ccc(C(F)(F)F)cc3)cc2c1 | –
– | – | Unstable | 2280 | 67 | CN(C)C(=O)COC(=O)c1cc(-c2ccc(C3CCNCC3)cc2)c2ccc(-c3ccc(C(F)(F)F)cc3)cc2c1 | AUC (Mus musculus): 54 µM·h
1.9 | 35 | – | 680 | 5 | O=C(O)c1cc(-c2ccc(C3CCNCC3)cc2)c2ccc(-c3ccc(C(F)(F)F)cc3)cc2c1 [PPTN] | AUC at 24 h [9]: 23 µM·h
